The source of these data is ChEMBL document CHEMBL2163331, “Multidrug resistance reversal and apoptosis induction in human colon cancer cells by some flavonoids present in citrus plants” (J Nat Prod, 2012).

SMILES strings stand for the structures. Active and inactive are the calls of the source. The calls are words filed in the database; no cut-off is given here.

Data set [1] in a line: Induction of apoptosis in human […] cells assessed as necrotic cells at 100 uM after 48 hrs by annexin-V and propidium iodide staining based flow cytometry (reference value: 9.57 +/- 2.83%). In kind it is functional. (Flow cytometry measures light scatter and fluorescence of single cells or particles in a stream.)
For data set [2], the target named is T1, ATP-dependent translocase ABCB1 (Homo sapiens, UniProt P08183). Description: Inhibition of p-glycoprotein in human LoVo/DX cells assessed accumulation of rhodamine 123 at 5 to 100 uM after 60 mins by fluorescence assay. Particulars: 1 h.
T1 sequence (P08183 whole entry): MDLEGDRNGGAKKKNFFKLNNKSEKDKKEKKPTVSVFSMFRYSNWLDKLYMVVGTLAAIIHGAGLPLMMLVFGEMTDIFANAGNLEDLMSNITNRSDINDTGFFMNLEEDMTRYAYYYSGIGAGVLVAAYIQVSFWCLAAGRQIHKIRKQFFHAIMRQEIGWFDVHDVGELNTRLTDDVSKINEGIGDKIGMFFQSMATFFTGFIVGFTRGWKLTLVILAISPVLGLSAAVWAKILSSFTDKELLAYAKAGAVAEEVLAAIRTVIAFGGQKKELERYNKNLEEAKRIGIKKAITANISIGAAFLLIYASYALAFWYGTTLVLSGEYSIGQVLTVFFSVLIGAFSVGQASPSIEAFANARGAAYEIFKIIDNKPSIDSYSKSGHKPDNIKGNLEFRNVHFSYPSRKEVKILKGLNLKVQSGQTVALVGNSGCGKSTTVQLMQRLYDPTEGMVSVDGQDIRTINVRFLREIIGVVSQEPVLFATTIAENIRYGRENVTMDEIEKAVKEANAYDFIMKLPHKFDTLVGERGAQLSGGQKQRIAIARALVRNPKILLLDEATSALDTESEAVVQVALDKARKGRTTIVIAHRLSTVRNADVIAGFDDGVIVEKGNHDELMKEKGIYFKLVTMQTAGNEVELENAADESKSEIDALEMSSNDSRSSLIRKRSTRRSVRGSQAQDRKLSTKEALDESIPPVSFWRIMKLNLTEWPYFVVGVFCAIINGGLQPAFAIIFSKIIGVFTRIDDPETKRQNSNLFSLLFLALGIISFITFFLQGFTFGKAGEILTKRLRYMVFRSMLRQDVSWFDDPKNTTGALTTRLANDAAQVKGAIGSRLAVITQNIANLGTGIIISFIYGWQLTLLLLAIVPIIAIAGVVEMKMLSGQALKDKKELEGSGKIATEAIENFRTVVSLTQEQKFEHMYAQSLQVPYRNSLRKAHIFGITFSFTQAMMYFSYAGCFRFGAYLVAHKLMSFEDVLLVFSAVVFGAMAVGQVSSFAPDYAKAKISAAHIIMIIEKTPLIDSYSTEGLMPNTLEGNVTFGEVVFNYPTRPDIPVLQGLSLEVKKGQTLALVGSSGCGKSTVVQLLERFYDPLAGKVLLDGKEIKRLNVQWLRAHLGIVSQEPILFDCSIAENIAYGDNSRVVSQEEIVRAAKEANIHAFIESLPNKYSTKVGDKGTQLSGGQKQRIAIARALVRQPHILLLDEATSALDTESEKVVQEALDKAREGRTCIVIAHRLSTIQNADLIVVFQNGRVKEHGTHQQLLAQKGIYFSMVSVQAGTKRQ
Data set [3] has as its system LoVo. Description: Cytotoxicity against human drug-sensitive LoVo cells after 72 hrs by SRB assay. In kind it is functional, cell-based. In a few lines: (§1)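 Cells seeded at 30 000/well, attached 60 min at 37 °C, then compound added in an equal volume of medium and incubated 72 h. Read by sulforhodamine B at A492. Survival = A492 treated / A492 medium-only control × 100%. DMSO was at most 0.3% in samples. Triplicate experiments, means ± SD, Student's t test.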
(In general: Sulforhodamine B stains cellular protein and so reports cell mass.)

Data set [4] concerns LoVo. In words: Induction of apoptosis in human drug-sensitive LoVo cells assessed as necrotic cells at 100 uM after 48 hrs by annexin-V and propidium iodide staining based flow cytometry (reference value: 10.44 +/- 3.23%). In kind it is functional.
A further data set concerns LoVo/DX. In words: Cytotoxicity against human drug-resistant LoVo/DX cells after 72 hrs by SRB assay. Format: functional, cell-based. The method in brief:
as §1

The subject of data set [5] is LoVo. In words: Induction of apoptosis in human drug-sensitive LoVo cells assessed as apoptotic cells at 100 uM after 48 hrs by annexin-V and propidium iodide staining based flow cytometry (reference value: 6.68 +/- 1.77%). In kind it is functional.
Data set [6] can be described thus: Induction of apoptosis in human […] cells assessed as apoptotic cells at 100 uM after 48 hrs by annexin-V and propidium iodide staining based flow cytometry (reference value: 6.16 +/- 1.67%). Format: functional.
A short description of data set [7]: Induction of apoptosis in human […] cells assessed as activation of caspase-3 at 15 uM after 48 hrs relative to control. Format: functional. The method in brief: (§2)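 LoVo (sensitive) or LoVo/Dx (doxorubicin-selected; kept in 100 ng/mL doxorubicin) cells, 800 000/well, attached 24 h, then exposed to compound in fresh medium for 48 h. Cells scraped and pelleted. Caspase-3 activity read colorimetrically at A405 as pNA released from DEVD-pNA (commercial kit). Reported as ratio of treated to medium-only control. Triplicate, means ± SD, Student's t test.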

Data set [8] deals with LoVo. In words: Induction of apoptosis in human drug-sensitive LoVo cells assessed as apoptotic cells at 15 uM after 48 hrs by annexin-V and propidium iodide staining based flow cytometry (reference value: 6.68 +/- 1.77%). In kind it is functional.
Data set [9] has as its system LoVo. Description: Induction of apoptosis in human drug-sensitive LoVo cells assessed as necrotic cells at 15 uM after 48 hrs by annexin-V and propidium iodide staining based flow cytometry (reference value: 10.44 +/- 3.23%). Format: functional.
For data set [10], the system named is LoVo. In words: Induction of apoptosis in human drug-sensitive LoVo cells assessed as activation of caspase-3 at 15 uM after 48 hrs relative to control. Format: functional. The method in brief:
as §2

The nature of data set [11]: Induction of apoptosis in human […] cells assessed as apoptotic cells at 15 uM after 48 hrs by annexin-V and propidium iodide staining based flow cytometry (reference value: 6.16 +/- 1.67%). Format: functional.
Data set [12] in a line: Induction of apoptosis in human […] cells assessed as necrotic cells at 15 uM after 48 hrs by annexin-V and propidium iodide staining based flow cytometry (reference value: 9.57 +/- 2.83%). Format: functional.
Data set [13] in a line: Induction of apoptosis in human […] cells assessed as activation of caspase-3 at 25 uM after 48 hrs relative to control. In kind it is functional. In a few lines: (§3)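 Cells seeded at 800 000/well and allowed to attach 24 h. Compound added in fresh medium, then 48 h incubation. Cells scraped and centrifuged, and caspase-3 activity measured colorimetrically by pNA release from DEVD-pNA (A405) with a kit. Result expressed as a ratio to a medium-only control. Triplicate, means ± SD.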

Data set [14] relates to LoVo. Description: Induction of apoptosis in human drug-sensitive LoVo cells assessed as activation of caspase-3 at 100 uM after 48 hrs relative to control. In kind it is functional. In a few lines: as §3
Data set [15] has as its system LoVo. In words: Induction of apoptosis in human drug-sensitive LoVo cells assessed as activation of caspase-3 at 75 uM after 48 hrs relative to control. In kind it is functional. The method in brief: as §3
Data set [16] has as its target T1, ATP-dependent translocase ABCB1. Description: Inhibition of p-glycoprotein in human LoVo/DX cells assessed accumulation of rhodamine 123 at 75 to 100 uM after 60 mins by fluorescence assay. In kind it is cell-based. Conditions: 1 h. In a few lines:
(§4)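 Cells at 300 000/mL in serum- and phenol red-free medium, preincubated 15 min at room temperature with modulator (5−100 μM). Rhodamine 123 then added (final 2 μM) for 60 min at 37 °C. Washed cells read by flow cytometry (488 nm excitation, 530/30 nm), 5000 events. FIR = (LoVo/Dx treated/control)/(LoVo treated/control). Triplicate.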

Data set [17] can be described thus: Induction of apoptosis in human […] cells assessed as necrotic cells at 75 uM after 48 hrs by annexin-V and propidium iodide staining based flow cytometry (reference value: 9.57 +/- 2.83%). In kind it is functional.
Data set [18] is described as follows: Induction of apoptosis in human […] cells assessed as necrotic cells at 25 uM after 48 hrs by annexin-V and propidium iodide staining based flow cytometry (reference value: 9.57 +/- 2.83%). In kind it is functional.
Data set [19] has as its system LoVo. In words: Inhibition of rhodamine 123 accumulation in human LoVo cells at 75 to 100 uM after 60 mins by fluorescence assay. In kind it is functional, cell-based. In a few lines:
as §4

Data set [20] is described as follows: Induction of apoptosis in human […] cells assessed as activation of caspase-3 at 75 uM after 48 hrs relative to control. Format: functional. The method in brief:
as §3

Data set [21] in a line: Induction of apoptosis in human […] cells assessed as apoptotic cells at 75 uM after 48 hrs by annexin-V and propidium iodide staining based flow cytometry (reference value: 6.16 +/- 1.67%). In kind it is functional.
Data set [22] can be described thus: Induction of apoptosis in human […] cells assessed as apoptotic cells at 25 uM after 48 hrs by annexin-V and propidium iodide staining based flow cytometry (reference value: 6.16 +/- 1.67%). Format: functional.
In data set [23] the test system is LoVo. Description: Induction of apoptosis in human drug-sensitive LoVo cells assessed as apoptotic cells at 75 uM after 48 hrs by annexin-V and propidium iodide staining based flow cytometry (reference value: 6.68 +/- 1.77%). Format: functional.
Data set [24] relates to LoVo. Description: Induction of apoptosis in human drug-sensitive LoVo cells assessed as activation of caspase-3 at 25 uM after 48 hrs relative to control. In kind it is functional. The method in brief: as §3
In data set [25] the test system is LoVo. Description: Induction of apoptosis in human drug-sensitive LoVo cells assessed as necrotic cells at 75 uM after 48 hrs by annexin-V and propidium iodide staining based flow cytometry (reference value: 10.44 +/- 3.23%). Format: functional.
The test system of data set [26] is LoVo. In words: Induction of apoptosis in human drug-sensitive LoVo cells assessed as necrotic cells at 25 uM after 48 hrs by annexin-V and propidium iodide staining based flow cytometry (reference value: 10.44 +/- 3.23%). Format: functional.
Data set [27] addresses T1, ATP-dependent translocase ABCB1. Description: Inhibition of p-glycoprotein in human LoVo/DX cells assessed nuclear accumulation of doxorubicin at 100 uM after 60 mins by fluorescence assay. Format: cell-based. Particulars: 1 h. In a few lines: (§5)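 Cells seeded at 15 000/well and cultured 48 h. Fresh F12 medium with 50 μM doxorubicin (plus 100 μM modulator) added for 60 min at 37 °C. Cells washed, then imaged by fluorescence microscopy (40× objective, excitation 528−553 nm, emission 578−633 nm) under identical illumination.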

Data set [28] has as its system LoVo. Description: Induction of apoptosis in human drug-sensitive LoVo cells assessed as apoptotic cells at 25 uM after 48 hrs by annexin-V and propidium iodide staining based flow cytometry (reference value: 6.68 +/- 1.77%). In kind it is functional.
Data set [29] can be described thus: Induction of apoptosis in human […] cells assessed as activation of caspase-3 at 100 uM after 48 hrs relative to control. Format: functional. In a few lines:
as §3

Data set [30] has as its system LoVo. In words: Inhibition of doxorubicin intracellular accumulation in human LoVo cells at 100 uM after 60 mins by fluorescence assay. Format: functional, cell-based. In a few lines:
as §5

The subject of data set [31] is LoVo. Description: Potentiation of doxorubicin-induced cytotoxicity in human LoVo cells at 5 uM after 72 hrs by SRB assay. In kind it is functional, cell-based. The method in brief: (§6)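 Doxorubicin cytotoxicity measured with and without 5 μM modulator by SRB over 72 h. Cells seeded at 30 000/well and attached 60 min at 37 °C before treatment. Survival taken as A492 treated / A492 control × 100%. Three experiments, means ± SD, Student's t test (p < 0.05).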

Data set [32] has as its target T1, ATP-dependent translocase ABCB1. In words: Inhibition of p-glycoprotein in human LoVo/DX cells assessed as potentiation of doxorubicin-induced cytotoxicity at 5 uM after 72 hrs by SRB assay. In kind it is cell-based. In a few lines:
as §6

With `COc1ccc([C@@H]2CC(=O)c3c(O)cc(OC)cc3O2)cc1`, the Activity came out at 17.74% in data set [1], 17.82% in the data set on LoVo [4], 14.1% in the data set with LoVo [5] and 9.67% in [6]. The “inhibition (INH)” value in data set [2] was “Not Active”. Also, the outcome in the data set with LoVo [3] and with LoVo/DX was Active.

As to `CC[C@@]1(O)C(=O)OCc2c1cc1n(c2=O)Cc2cc3ccccc3nc2-1` [CAMPTOTHECIN], the Ratio was determined as 3.83 in data set [7] and 3.4 with LoVo [10]. In addition, the Activity in the data set on LoVo [8] is given as 17.61%; with LoVo [9], 23.81%; in data set [11] it was 17.56%; in data set [12], 17.96%.

Turning to `O=C1c2c(O)cc(O)cc2O[C@H](c2ccc(O)cc2)[C@H]1O` [DIHYDROKAEMPFEROL], the Activity in data set [1] came out at 6.83%; in the data set with LoVo [4], 10.02%; with LoVo [5] it was 10.96%; in data set [6] it was 9.38%. For the same compound, the “inhibition (INH)” value in [2] is given as “Not Active”. For the same compound, the result in the data set on LoVo [3] and with LoVo/DX was Active.

Regarding `O=C1C[C@@H](c2ccc(O)cc2)Oc2cc(O)cc(O)c21` [NARINGENIN], the Activity in data set [1] came out at 5.65%; with LoVo [4], 8.16%; with LoVo [5] it was 15.44%; in data set [6], 6.98%. For the same compound, the “inhibition (INH)” value in data set [2] is on record as “Not Active”. The outcome in the data set with LoVo [3] and with LoVo/DX was Active.

As to `COc1cc(O)c2c(c1)O[C@H](c1ccc(O)cc1)CC2=O` [SAKURANETIN], the Activity in [1] worked out at 18.89%; with LoVo [4] it was 25.28%; in the data set with LoVo [5], 18.16%; in [6], 4.87%. In data set [2], the “inhibition (INH)” value is on record as “Not Active”. Besides, the result in the data set with LoVo [3] and in the data set with LoVo/DX was Active.

As to `COc1ccc(-c2cc(=O)c3c(OC)c(OC)c(OC)c(OC)c3o2)cc1` [TANGERETIN], the Ratio in data set [13] is recorded as 2.08; in the data set on LoVo [14] it was 2.17; with LoVo [15], 2.06; in [20], 2.37; in the data set on LoVo [24], 1.04; in [29], 2.71. In addition, the “inhibition (INH)” value in data set [16] and in data set [27] was “Active” throughout. In addition, the Activity in data set [17] turned out to be 17.45%; in data set [1], 21.75%; in data set [18] it was 17.55%; in data set [21] it was 13.35%; in data set [22], 13.87%; in the data set on LoVo [23] it was 12.83%. For the same compound, the Activity is 29.61% in the data set on LoVo [25]; 25.82% with LoVo [26]; 11.57% in the data set with LoVo [28]; 23.75% in the data set on LoVo [4]; 15.19% with LoVo [5]; “Active” in data set [32]. In addition, the Activity in data set [6] was found to be 23.05%. Moreover, the inhibition result in the data set on LoVo [19] and in the data set with LoVo [30] was “inactive” throughout. The outcome in the data set with LoVo [3] and with LoVo/DX was Active. Further, in the data set on LoVo [31], the result was inactive.
